# Test results reported in ChEMBL document CHEMBL1132961 (J Med Chem, 2000).
# Tests used:
# PBMC [1] = test: (§1) Effective concentration required for antiviral activity against HIV-1 1002-60 in PBMC cells; format: functional, cell-based; settings: Homo sapiens
# Summary of the method: (§2)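 PBMC cells infected with HIV-1 clinical isolates, using an XTT cytopathic assay similar to the CEM assay. EC50 read as protection from viral cytopathic effect.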
# PBMC [2] = test: (§3) Effective concentration required for antiviral activity against HIV-1 1026-60 in PBMC cells; format: functional, cell-based; settings: Homo sapiens; summary of the method: as §2
# PBMC [3] = test: (§4) Effective concentration required for antiviral activity against HIV-1 144-44 in PBMC cells; format: functional, cell-based; settings: Homo sapiens; summary of the method: as §2
# [4] = Tested for cytotoxic activity against HIV-1 1002-60 in PBMC cells; format: cell-based; settings: human, read-out: TC50 (the source's name)
# [5] = Tested for cytotoxic activity against HIV-1 1026-60 in PBMC cells; format: cell-based; settings: human, read-out: TC50 (the source's name)
# [6] = Tested for cytotoxic activity against HIV-1 144-44 in PBMC cells; format: cell-based; settings: human, read-out: TC50 (the source's name)
# CYP2C9 [7] = molecular target: T1, CYP2C9 (Homo sapiens, UniProt P11712); test: Residual activity of cytochrome P450 at 10 uM
# T1 sequence (P11712 whole entry): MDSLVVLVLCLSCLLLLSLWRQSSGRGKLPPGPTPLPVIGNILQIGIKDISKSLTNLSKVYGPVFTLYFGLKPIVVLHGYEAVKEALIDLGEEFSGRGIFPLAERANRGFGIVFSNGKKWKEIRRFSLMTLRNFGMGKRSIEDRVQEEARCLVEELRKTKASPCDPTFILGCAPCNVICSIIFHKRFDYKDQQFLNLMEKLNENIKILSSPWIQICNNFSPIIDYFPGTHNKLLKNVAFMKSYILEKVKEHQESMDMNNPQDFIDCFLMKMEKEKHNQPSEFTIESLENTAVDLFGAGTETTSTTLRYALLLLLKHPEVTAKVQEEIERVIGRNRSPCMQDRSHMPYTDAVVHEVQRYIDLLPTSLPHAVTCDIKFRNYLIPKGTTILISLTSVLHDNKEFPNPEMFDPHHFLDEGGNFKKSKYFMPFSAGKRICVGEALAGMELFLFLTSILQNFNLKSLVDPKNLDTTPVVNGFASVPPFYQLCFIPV
# CYP2D6 [8] = molecular target: T2, CYP2D6 (Homo sapiens, UniProt P10635); test: Residual activity of cytochrome P4502D6 at 1 uM
# T2 sequence (P10635 whole entry): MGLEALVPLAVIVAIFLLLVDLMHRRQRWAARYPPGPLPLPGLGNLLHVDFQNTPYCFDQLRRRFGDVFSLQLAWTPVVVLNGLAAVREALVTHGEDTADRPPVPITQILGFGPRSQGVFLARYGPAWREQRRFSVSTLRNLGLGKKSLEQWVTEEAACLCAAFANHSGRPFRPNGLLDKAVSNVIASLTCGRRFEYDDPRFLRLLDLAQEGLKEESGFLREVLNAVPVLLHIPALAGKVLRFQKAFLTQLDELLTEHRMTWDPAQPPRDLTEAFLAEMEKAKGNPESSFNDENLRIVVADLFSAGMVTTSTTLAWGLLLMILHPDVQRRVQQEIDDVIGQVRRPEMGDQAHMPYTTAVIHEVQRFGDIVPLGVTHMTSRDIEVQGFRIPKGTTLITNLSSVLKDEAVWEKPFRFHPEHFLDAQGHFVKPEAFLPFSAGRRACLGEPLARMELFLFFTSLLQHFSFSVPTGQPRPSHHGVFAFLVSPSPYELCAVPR
# CYP2C9 [9] = molecular target: T1, CYP2C9; test: Residual activity of cytochrome P450 2C9 at 1 uM
# CYP2D6 [10] = molecular target: T2, CYP2D6; test: Residual activity of cytochrome P4502D6 at 10 uM
# CYP2D6 [11] = molecular target: T2, CYP2D6; test: Residual activity of cytochrome P4502D6 at 100 uM
# CYP2C9 [12] = molecular target: T1, CYP2C9; test: Residual activity of cytochrome P450 2C9 at 100 uM
# [13] = Concentration which elicits cytotoxicity in 50% of uninfected human lymphocyte derived CEM cells; format: cell-based, CCRF-CEM; settings: uninfected CCRF-CEM cells, read-out: TC50 (the source's name)
# Summary of the method: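 Cytotoxicity measured in uninfected human lymphocyte-derived CEM cells by XTT protocol.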
# [14] = molecular target: T3, Human immunodeficiency virus type 1 protease (Human immunodeficiency virus 1, UniProt Q72874); test: Tested for binding affinity against HIV protease
# [15] = test system: Human immunodeficiency virus 1; test: Effective concentration at which 50% of the HIV-IIIB-infected human lymphocyte-derived CEM cells protected from HIV-1 infection; settings: Human immunodeficiency virus 1, CCRF-CEM
# [16] = as §1; format: functional, cell-based; settings: Homo sapiens; summary of the method: as §2
# [17] = as §3; format: functional, cell-based; settings: Homo sapiens; summary of the method: as §2
# [18] = as §4; format: functional, cell-based; settings: Homo sapiens; summary of the method: as §2
# [19] = Effective concentration required for antiviral activity against HIV-1 RoJo in PBMC cells; format: functional, cell-based; settings: Homo sapiens; summary of the method: as §2
# [20] = Effective concentration required for antiviral activity against HIV-1 SLKA in PBMC cells; format: functional, cell-based; settings: Homo sapiens; summary of the method: as §2
# [21] = Effective concentration required for antiviral activity against HIV-1 TEKI in PBMC cells; format: functional, cell-based; settings: Homo sapiens; summary of the method: as §2
# [22] = Effective concentration required for antiviral activity against HIV-1 WeJo in PBMC cells; format: functional, cell-based; settings: Homo sapiens; summary of the method: as §2
# [23] = Tested for maximum plasma concentration in mice; format: ADME, organism-based; settings: mouse
# Summary of the method: (§5)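 Mice dosed orally by gavage at 25 mg/kg. Vehicle was usually 20% 0.1 N NaOH/80% 0.5% methylcellulose, and in two cases 20% 0.1 N NaOH/80% PEG 400. Plasma Cmax and AUC measured; AUC not determined where Cmax was too low.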
# [24] = Half-life period in rat; format: ADME, organism-based; settings: in vivo
# Summary of the method: (§6)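 Rats given 10 mg/kg orally in NaOH solution buffered to pH 7.4. Plasma Cmax, T1/2 and AUC determined.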
# [25] = AUC value in mice; format: ADME, organism-based; settings: mouse, plasma; summary of the method: as §5
# [26] = AUC value in rat; format: ADME; settings: plasma; summary of the method: as §6
# [27] = Tested for maximum plasma concentration in rats; format: ADME, organism-based; settings: rat; summary of the method: as §6
# [28] = molecular target: T3, Human immunodeficiency virus type 1 protease; test: Activity of potent nonpeptidic inhibitor against protease
# Summary of the method: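 Incubated with 40 µM His-Lys-Ala-Arg-Val-Leu-(p-NO₂-Phe)-Glu-Ala-Nle-Ser-NH₂ in 1.0% DMSO, pH 6.2 MES buffer (DTT, NaCl, EDTA, PEG 8000) for 60 min at 37 °C, then TFA quench. Substrate and product separated by reverse-phase HPLC, read at 220 nm. % control = conversion with inhibitor / conversion without × 100; IC50 derived.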
# [29] = pooled result: one value given for 5 cell lines, strains, targets or settings
smiles,measurement,setting,value
CC(C)(C)NC(=O)[C@@H]1CN(Cc2cccnc2)CCN1C[C@@H](O)C[C@@H](Cc1ccccc1)C(=O)N[C@H]1c2ccccc2C[C@H]1O,EC50,PBMC [1],> 100000 nM
same,EC50,PBMC [2],16600 nM
same,EC50,PBMC [3],3000 nM
same,CC50,[4],> 100000 nM
same,CC50,[5],> 100000 nM
same,CC50,[6],> 100000 nM
same,residual activity at 10 µM,CYP2C9 [7],89%
same,residual activity at 1 µM,CYP2D6 [8],100%
same,residual activity at 1 µM,CYP2C9 [9],93%
same,residual activity at 10 µM,CYP2D6 [10],82%
same,residual activity at 100 µM,CYP2D6 [11],31%
same,residual activity at 100 µM,CYP2C9 [12],68%
Cc1cc(SC2=C(O)OC(CCc3ccccc3)(C(C)C)CC2=O)c(C(C)(C)C)cc1NS(=O)(=O)c1cccc(C#N)c1 (stereo not drawn),CC50,[13],66000 nM
same,Ki,[14],1.4 nM
same,EC50,[15],1500 nM
Cc1cc(SC2=C(O)OC(CCc3ccccc3)(C(C)C)CC2=O)c(C(C)(C)C)cc1NS(=O)(=O)c1ccc(C(F)(F)F)cn1 (stereo not drawn),CC50,[13],66000 nM
same,EC50,[16],610 nM
same,EC50,[17],270 nM
same,EC50,[18],260 nM
same,EC50,[19],680 nM
same,EC50,[20],710 nM
same,EC50,[21],810 nM
same,EC50,[22],690 nM
same,CC50,[4],> 100000 nM
same,CC50,[5],> 100000 nM
same,CC50,[6]; [29],> 100000 nM
same,Ki,[14],1.04 nM
same,EC50,[15],600 nM
Cc1cc(SC2=C(O)O[C@](CCc3ccc(O)cc3)(C(C)C)CC2=O)c(C(C)(C)C)cc1OS(C)(=O)=O,Cmax,[23],6.54 µM
same,half-life,[24],0.94 h
same,AUC,[25],5400 ng·h/mL
same,AUC,[26],5390 ng·h/mL
same,Cmax,[27],6.54 µM
same,CC50,[13],80000 nM
same,Ki,[14],0.03 nM
same,EC50,[15],530 nM
Cc1cc(SC2=C(O)OC(CCc3ccccc3)(C(C)C)CC2=O)c(C(C)(C)C)cc1NS(=O)(=O)c1ccccn1 (stereo not drawn),Cmax,[23],1.14 µM
same,CC50,[13],67000 nM
same,IC50,[28],3 nM
same,EC50,[15],700 nM
Cc1cc(SC2=C(O)OC(CCc3ccc(O)cc3)(C(C)C)CC2=O)c(C(C)(C)C)cc1NS(=O)(=O)c1ccc(C(F)(F)F)cn1 (stereo not drawn),Cmax,[23],1.27 µM
same,AUC,[25],980 ng·h/mL
same,CC50,[13],68000 nM
same,EC50,[15],4300 nM
Cc1cc(SC2=C(O)OC(CCc3ccc(O)cc3)(C(C)C)CC2=O)c(C(C)(C)C)cc1OS(=O)(=O)c1cccs1 (stereo not drawn),CC50,[13],72000 nM
same,EC50,[17],1420 nM
same,EC50,[18],540 nM
same,EC50,[19],700 nM
same,EC50,[20],500 nM
same,EC50,[21],780 nM
same,EC50,[22],390 nM
same,CC50,[5],> 100000 nM
same,CC50,[6]; [29],> 100000 nM
same,IC50,[28],21.8 nM
same,EC50,[15],2400 nM
Cc1cc(SC2=C(O)O[C@](CCc3ccccc3)(C(C)C)CC2=O)c(C(C)(C)C)cc1NS(=O)(=O)c1ccc(C(F)(F)F)cn1,Cmax,[23],9.2 µM
same,half-life,[24],2.3 h
same,AUC,[25],22000 ng·h/mL
same,AUC,[26],6700 ng·h/mL
same,Cmax,[27],3.5 µM
same,CC50,[13],65000 nM
same,Ki,[14],0.31 nM
same,EC50,[15],450 nM
CCNS(=O)(=O)Oc1cc(C(C)(C)C)c(SC2=C(O)OC(CCc3ccccc3)(C(C)C)CC2=O)cc1C (stereo not drawn),Cmax,[23],0.62 µM
same,CC50,[13],67000 nM
same,EC50,[15],800 nM
Cc1cc(SC2=C(O)O[C@](CCc3ccc(O)cc3)(C(C)C)CC2=O)c(C(C)(C)C)cc1NS(=O)(=O)c1ccc(C(F)(F)F)cn1,CC50,[13],66000 nM
same,Ki,[14],0.39 nM
same,EC50,[15],1800 nM
Cc1cc(SC2=C(O)OC(CCc3ccc(O)cc3)(C(C)C)CC2=O)c(C(C)(C)C)cc1OS(C)(=O)=O (stereo not drawn),CC50,[13],> 100000 nM
same,EC50,[16],1840 nM
same,EC50,[17],1120 nM
same,EC50,[18],730 nM
same,EC50,[19],1240 nM
same,EC50,[20],1790 nM
same,EC50,[21],1930 nM
same,EC50,[22],2050 nM
same,CC50,[4],> 100000 nM
same,CC50,[5],> 100000 nM
same,CC50,[6]; [29],> 100000 nM
same,IC50,[28],2.2 nM
same,EC50,[15],600 nM
Cc1cc(SC2=C(O)OC(CCc3ccccc3)(C(C)C)CC2=O)c(C(C)(C)C)cc1NS(C)(=O)=O (stereo not drawn),CC50,[13],> 100000 nM
same,Ki,[14],0.83 nM
same,EC50,[15],1600 nM
Cc1cc(SC2=C(O)OC(C)(CCc3ccc(O)cc3)CC2=O)c(C(C)(C)C)cc1NS(=O)(=O)c1ccc(C(F)(F)F)cc1 (stereo not drawn),CC50,[13],79000 nM
same,IC50,[28],12.3 nM
same,EC50,[15],3500 nM
